Results as given in ChEMBL document CHEMBL1667724, “Landomycins P-W, cytotoxic angucyclines from Streptomyces cyanogenus S-136” (J Nat Prod, 2011).

Assays:
MCF7 = assay: Cytotoxicity against ER-positive human MCF7 cells after 24 hrs by trypan blue staining; format: functional, cell-based
Method in brief: (§1)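 Cells grown in DMEM; 50 × 10^3 cells per well seeded and left to attach overnight, then medium replaced with fresh medium containing a range of compound concentrations for 24 hours at 37 °C. Adherent plus floating cells pooled, resuspended in PBS, and stained with 0.4% trypan blue for 3 min. Live and dead cells counted on a hemocytometer. IC50 taken from dose-response curves as the mean of three experiments. Ethanol served as positive control and untreated medium as negative control.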

[1] = Cytotoxicity against ER-refractory human MDA231 cells after 24 hrs by trypan blue staining; format: functional, cell-based; conditions: MDA-MB-231, 24 h; method in brief: as §1
[2] = Homo sapiens, MCF7, 24 h, read-out: IC50

Compound	IC50 (MCF7; [2]) [nM]	IC50 [1] [nM]	IC50 (MCF7; mcf7)
Cc1cc(O)c2c(c1)C[C@@H](O)C1=C2C(=O)c2c(O)ccc(O[C@H]3C[C@@H](O)[C@H](O[C@H]4C[C@@H](O)[C@H](O)[C@@H](C)O4)[C@@H](C)O3)c2C1=O [LANDOMYCIN D]	7600	1750	
Cc1cc(O)c2c3c(ccc2c1)C(=O)c1c(O[C@H]2C[C@@H](O)[C@H](O[C@H]4C[C@@H](O[C@H]5CC[C@H](O[C@H]6C[C@@H](O)[C@H](O[C@H]7C[C@@H](O)[C@H](O)[C@@H](C)O7)[C@@H](C)O6)[C@H](C)O5)[C@H](O)[C@@H](C)O4)[C@@H](C)O2)ccc(O)c1C3=O [LANDOMYCIN W]	6900	2650	
Cc1cc(O)c2c3c(ccc2c1)C(=O)c1c(O[C@H]2C[C@@H](O)[C@H](O[C@H]4C[C@@H](O[C@H]5CC[C@H](O[C@H]6C[C@@H](O)[C@H](O[C@H]7C[C@@H](O[C@H]8CC[C@H](O)[C@H](C)O8)[C@H](O)[C@@H](C)O7)[C@@H](C)O6)[C@H](C)O5)[C@H](O)[C@@H](C)O4)[C@@H](C)O2)ccc(O)c1C3=O [LANDOMYCIN U]	2100	7300	
Cc1cc(O)c2c(c1)C[C@@H](O)C1=C2C(=O)c2c(O)ccc(O)c2C1=O [LANDOMYCINONE]	2100	1400	
C[C@]1(O)CC(=O)c2c(ccc3c2C(=O)c2cccc(O)c2C3=O)C1 [TETRANGOMYCIN]		1550	Not Active
Cc1cc(O)c2c(c1)C[C@@H](O)C1=C2C(=O)c2cccc(O[C@H]3C[C@@H](O)[C@H](O[C@H]4C[C@@H](O[C@H]5CC[C@H](O[C@H]6C[C@@H](O)[C@H](O[C@H]7C[C@@H](O)[C@H](O)[C@@H](C)O7)[C@@H](C)O6)[C@H](C)O5)[C@H](O)[C@@H](C)O4)[C@@H](C)O3)c2C1=O [LANDOMYCIN V]	6100	1500	
Cc1cc(O)c2c3c(ccc2c1)C(=O)c1c(O[C@H]2C[C@@H](O)[C@H](O[C@H]4C[C@@H](O)[C@H](O)[C@@H](C)O4)[C@@H](C)O2)ccc(O)c1C3=O [LANDOMYCIN R]		1700	Not Active
Cc1cc(O)c2c(c1)C[C@@H](O)C1=C2C(=O)c2c(O)ccc(O[C@H]3C[C@@H](O)[C@H](O[C@H]4C[C@@H](O[C@H]5CC[C@H](O[C@H]6C[C@@H](O)[C@H](O[C@H]7C[C@@H](O[C@H]8CC[C@H](O)[C@H](C)O8)[C@H](O)[C@@H](C)O7)[C@@H](C)O6)[C@H](C)O5)[C@H](O)[C@@H](C)O4)[C@@H](C)O3)c2C1=O [LANDOMYCIN A]	2500	1400	
Cc1cc(O)c2c3c(ccc2c1)C(=O)c1c(O)cccc1C3=O [TETRANGULOL]		1500	Not Active
Cc1cc(O)c2c3c(ccc2c1)C(=O)c1c(O[C@H]2C[C@@H](O)[C@H](O[C@H]4C[C@@H](O)[C@H](O)[C@@H](C)O4)[C@@H](C)O2)cccc1C3=O [LANDOMYCIN O]		3550	Not Active
Cc1cc(O)c2c3c(ccc2c1)C(=O)c1c(O[C@H]2C[C@@H](O)[C@H](O[C@H]4C[C@@H](O[C@H]5CC[C@H](O)[C@H](C)O5)[C@H](O)[C@@H](C)O4)[C@@H](C)O2)cccc1C3=O [LANDOMYCIN P]		3550	Not Active
Cc1cc(O)c2c3c(ccc2c1)C(=O)c1c(O[C@H]2C[C@@H](O)[C@H](O[C@H]4C[C@@H](O[C@H]5CC[C@H](O)[C@H](C)O5)[C@H](O)[C@@H](C)O4)[C@@H](C)O2)ccc(O)c1C3=O [LANDOMYCIN Q]		3850	Not Active
Cc1cc(O)c2c(c1)C[C@@H](O)C1=C2C(=O)c2cccc(O[C@H]3C[C@@H](O)[C@H](O[C@H]4C[C@@H](O)[C@H](O)[C@@H](C)O4)[C@@H](C)O3)c2C1=O [LANDOMYCIN F]		1800	Not Active
Cc1cc(O)c2c(c1)C[C@@H](O)C1=C2C(=O)c2cccc(O[C@H]3C[C@@H](O)[C@H](O[C@H]4C[C@@H](O[C@H]5CC[C@H](O[C@H]6C[C@@H](O)[C@H](O[C@H]7C[C@@H](O[C@H]8CC[C@H](O)[C@H](C)O8)[C@H](O)[C@@H](C)O7)[C@@H](C)O6)[C@H](C)O5)[C@H](O)[C@@H](C)O4)[C@@H](C)O3)c2C1=O [LANDOMYCIN S]	6700	1500	
Cc1cc(O)c2c3c(ccc2c1)C(=O)c1c(O[C@H]2C[C@@H](O)[C@H](O[C@H]4C[C@@H](O[C@H]5CC[C@H](O[C@H]6C[C@@H](O)[C@H](O[C@H]7C[C@@H](O[C@H]8CC[C@H](O)[C@H](C)O8)[C@H](O)[C@@H](C)O7)[C@@H](C)O6)[C@H](C)O5)[C@H](O)[C@@H](C)O4)[C@@H](C)O2)cccc1C3=O [LANDOMYCIN T]		1850	Not Active
Cc1cc(O)c2c(c1)C[C@@H](O)C1=C2C(=O)c2c(O)ccc(O[C@H]3C[C@@H](O)[C@H](O[C@H]4C[C@@H](O[C@H]5CC[C@H](O[C@H]6C[C@@H](O)[C@H](O[C@H]7C[C@@H](O)[C@H](O)[C@@H](C)O7)[C@@H](C)O6)[C@H](C)O5)[C@H](O)[C@@H](C)O4)[C@@H](C)O3)c2C1=O [LANDOMYCIN B]	4250	1800	
Cc1cc(O)c2c3c(ccc2c1)C(=O)c1c(O[C@H]2C[C@@H](O)[C@H](O[C@H]4C[C@@H](O[C@H]5CC[C@H](O[C@H]6C[C@@H](O)[C@H](O[C@H]7C[C@@H](O)[C@H](O)[C@@H](C)O7)[C@@H](C)O6)[C@H](C)O5)[C@H](O)[C@@H](C)O4)[C@@H](C)O2)cccc1C3=O [LANDOMYCIN M]	7100	1900	
Cc1cc(O)c2c3c(ccc2c1)C(=O)c1c(O)ccc(O)c1C3=O [ANHYDROLANDOMYCINONE]	1800	2000	
